Assay results from ChEMBL document CHEMBL2311304, “Design, synthesis and in vitro and in vivo antitumor activities of novel bivalent β-carbolines” (Eur J Med Chem, 2013).

What was measured:
SK-OV-3 = assay: Cytotoxicity against human ovary adenocarcinoma SKOV3 cells assessed as reduction in optical density by MTT assay; format: functional, cell-based; conditions: SK-OV-3, Female gonad
Outline: (§1)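 Cells were cultured in RPMI-1640 with 10% (v/v) fetal calf serum, 100 µg ml-1 penicillin and 100 µg ml-1 streptomycin at 37 °C in humidified 5% CO2. Compounds were dissolved in DMSO, with final DMSO at 2% (v/v) or lower. MTT staining was used, with three replicate wells per point. IC50 is the concentration giving a 50% drop in optical density versus untreated cells.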

KB = assay: Cytotoxicity against human epidermoid carcinoma of the nasopharynx KB cells assessed as reduction in optical density by MTT assay; format: functional, cell-based; outline: as §1
769-P = assay: Cytotoxicity against human renal carcinoma 769-P cells assessed as reduction in optical density by MTT assay; format: functional, cell-based; outline: as §1
BGC-823 = assay: Cytotoxicity against human gastric carcinoma BGC823 cells assessed as reduction in optical density by MTT assay; format: functional, cell-based; outline: as §1
A-375 = assay: Cytotoxicity against human malignant melanoma A375 cells assessed as reduction in optical density by MTT assay; format: functional, cell-based; outline: as §1
Mus musculus [1] = assay: Toxicity in C57BL/6 mouse assessed as liver damage at 1 to 500 mg/kg, ip for 14 days; format: organism-based; set-up: dose 1-500 mg/kg, route intraperitoneal; conditions: in vivo, 336 h
Outline: (§2)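 Healthy C57BL/6 mice (9–12 weeks, 18–22 g) were fasted overnight with free access to water. Each received a single i.p. dose of 1.0–500 mg kg-1 in 0.5% CMC-Na, 10 mice per group (5 male, 5 female). Mice were watched continuously for 2 h, intermittently to 24 h, then occasionally to 14 days for tremor, twitch, jumping and supination. At day 14 they were killed and heart, liver and kidneys were examined macroscopically.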

Mus musculus [2] = assay: Toxicity in C57BL/6 mouse assessed as kidney damage at 1 to 500 mg/kg, ip for 14 days; format: organism-based; set-up: dose 1-500 mg/kg, route intraperitoneal; conditions: in vivo, 336 h; outline: as §2
Mus musculus [3] = assay: Neurotoxicity in C57BL/6 mouse at 1 to 500 mg/kg, ip for 14 days; format: toxicity, organism-based; set-up: dose 1-500 mg/kg, route intraperitoneal; conditions: in vivo, 336 h; outline: as §2
CT26 = assay: Antitumor activity in mouse CT26 colon cancer cells inoculated mouse assessed as tumor inhibition rate at one fifth of LD50 concentration once a day for consecutive 7 days by ip; format: functional; set-up: scale not given: the % may be the effect or the level left
Outline: (§3)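 Each tumour line was first grown in mice for 7 days, then harvested. Viable cells (2 × 10^6 per mouse) were injected s.c. into the armpit. Dosing began 24 h later: i.p., about one fifth of LD50, daily for 7 days, 10 female mice per group. […] Body weight was recorded every 3 days. Tumours were excised and weighed on day 21 to give inhibition rate.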

Mus musculus [4] = assay: Toxicity in C57BL/6 mouse assessed as maximum weight loss at 40 mg/kg, ip; format: organism-based; set-up: dose 40 mg/kg, route intraperitoneal; conditions: in vivo
Outline: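 Tumor-bearing mice, 10 females per group, were inoculated s.c. in the armpit with 2 × 10^6 viable tumor cells. Compound was given i.p. once daily for 7 consecutive days, starting 24 h after inoculation. […] Body weight was recorded every 3 days until sacrifice on day 21.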

[5] = Antitumor activity in mouse Lewis lung cancer cells inoculated mouse assessed as tumor inhibition rate at one fifth of LD50 concentration once a day for consecutive 7 days by ip; format: functional, Cancer cell lines; set-up: scale not given: the % may be the effect or the level left; outline: as §3
Mus musculus [6] = assay: Toxicity in C57BL/6 mouse assessed as heart damage at 1 to 500 mg/kg, ip for 14 days; format: organism-based; set-up: dose 1-500 mg/kg, route intraperitoneal; conditions: in vivo, 336 h; outline: as §2

| SMILES | IC50 (SK-OV-3) [µM] | IC50 (KB) [µM] | IC50 (769-P) [µM] | IC50 (BGC-823) [µM] | IC50 (A-375) [µM] | Activity (Mus musculus [1]) | Activity (Mus musculus [2]) | Activity (Mus musculus [3]) | Activity (CT26) [%] | Activity (Mus musculus [4]) [%] | Activity [5] [%] | Activity (Mus musculus [6]) |
| --- | --- | --- | --- | --- | --- | --- | --- | --- | --- | --- | --- | --- |
| Cc1nccc2c3ccc(OC(C)C)cc3n(CCCCCCCCCn3c4cc(OC(C)C)ccc4c4ccnc(C)c43)c12 | 101 | 112 | 40 | > 200 | 43.3 |  |  |  |  |  |  |  |
| Brc1ccc2c(c1)c1ccncc1n2CCCCn1c2ccc(Br)cc2c2ccncc21 | 8.9 | > 200 | 3.1 | > 200 | > 200 |  |  |  |  |  |  |  |
| Cc1nccc2c3ccccc3n(CCCn3c4ccccc4c4ccnc(C)c43)c12 | 26.4 | 160 | 145 | > 200 | 69.5 |  |  |  |  |  |  |  |
| Cc1nccc2c3ccccc3n(CCCCCCn3c4ccccc4c4ccnc(C)c43)c12 | 16.9 | 87.9 | 149 | 134 | 38 | Non-toxic | Non-toxic | Non-toxic | 39.6 | 5.1 | 42.1 | Non-toxic |
| CCCCOc1ccc2c3ccnc(C)c3n(CCCCn3c4cc(OCCCC)ccc4c4ccnc(C)c43)c2c1 | 5.5 | 6.8 | > 200 | 8.5 | 3.8 |  |  |  |  |  |  |  |
| Cc1nccc2c3cc(Br)ccc3n(CCCCCCn3c4ccc(Br)cc4c4ccnc(C)c43)c12 | 63.4 | > 200 | > 200 | > 200 | > 200 |  |  |  |  |  |  |  |
| Cc1nccc2c3ccccc3n(CCCCCCCCCCn3c4ccccc4c4ccnc(C)c43)c12 | 8.5 | > 200 | 16.2 | > 200 | > 200 |  |  |  |  |  |  |  |
| Cc1nccc2c3ccccc3n(CCCCCCCn3c4ccccc4c4ccnc(C)c43)c12 | 96.8 | > 200 | 51.7 | > 200 | > 200 |  |  |  |  |  |  |  |
| COc1ccc2c3ccnc(C)c3n(CCCCCn3c4cc(OC)ccc4c4ccnc(C)c43)c2c1 | 1.7 | 5 | 81 | 58.6 | < 1.4 |  |  |  |  |  |  |  |
| Brc1cccc2c3ccncc3n(CCCCCCn3c4cnccc4c4cccc(Br)c43)c12 | > 200 | > 200 | > 200 | > 200 | > 200 |  |  |  |  |  |  |  |
| Cc1nccc2c3cc(Br)ccc3n(CCCCCn3c4ccc(Br)cc4c4ccnc(C)c43)c12 | > 200 | > 200 | 4.3 | > 200 | > 200 |  |  |  |  |  |  |  |
| CCOC(=O)c1cc2c3ccccc3n(CCCCCCCCCn3c4ccccc4c4cc(C(=O)OCC)nc(-c5cc(OC)c(OC)c(OC)c5)c43)c2c(-c2cc(OC)c(OC)c(OC)c2)n1 | > 200 | > 200 | > 200 | > 200 | > 200 |  |  |  |  |  |  |  |
| COc1ccc2c3ccnc(C)c3n(CCCCCCCn3c4cc(OC)ccc4c4ccnc(C)c43)c2c1 | 10.2 | 38.6 | 114 | 104 | 113 |  |  |  |  |  |  |  |
| COc1ccc2c3ccnc(C)c3n(CCCCCCCCn3c4cc(OC)ccc4c4ccnc(C)c43)c2c1 | 7.1 | 2.8 | 65.6 | 75.7 | 6.2 |  |  |  |  |  |  |  |
| CCCCOc1ccc2c3ccnc(C)c3n(CCCCCCn3c4cc(OCCCC)ccc4c4ccnc(C)c43)c2c1 | > 200 | > 200 | 56 | > 200 | > 200 |  |  |  |  |  |  |  |
| CCOC(=O)c1cc2c3ccccc3n(CCCCCCn3c4ccccc4c4cc(C(=O)OCC)nc(-c5cccnc5)c43)c2c(-c2cccnc2)n1 | 68.3 | > 200 | > 200 | > 200 | > 200 |  |  |  |  |  |  |  |
| c1ccc2c(c1)c1ccnc(-c3ccsc3)c1n2CCCCCCn1c2ccccc2c2ccnc(-c3ccsc3)c21 | > 200 | > 200 | > 200 | > 200 | > 200 |  |  |  |  |  |  |  |
